Published values pooled from the literature.
Each line is one published result; the experiments were not run side by side.
EGFR: Epidermal growth factor receptor (EGFR, Homo sapiens, UniProt P00533)
EGFR L858R: Epidermal growth factor receptor (EGFR, Homo sapiens, UniProt P00533, L858R)
EGFR del747-752/P753S: Epidermal growth factor receptor (EGFR, Homo sapiens, UniProt P00533, del747-752/P753S)
EGFR G719C: Epidermal growth factor receptor (EGFR, Homo sapiens, UniProt P00533, G719C)
EGFR del746-750: Epidermal growth factor receptor (EGFR, Homo sapiens, UniProt P00533, del746-750)
EGFR del752-759: Epidermal growth factor receptor (EGFR, Homo sapiens, UniProt P00533, del752-759)
EGFR del747-750/T751S: Epidermal growth factor receptor (EGFR, Homo sapiens, UniProt P00533, del747-750/T751S)
EGFR L858R/T790M: Epidermal growth factor receptor (EGFR, Homo sapiens, UniProt P00533, L858R/T790M)
EGFR A750P/del747-749: Epidermal growth factor receptor (EGFR, Homo sapiens, UniProt P00533, A750P/del747-749)
EGFR L861Q: Epidermal growth factor receptor (EGFR, Homo sapiens, UniProt P00533, L861Q)

Compound	target	assay	setting	remaining binding [%]
C[C@H]1CCN(c2nccc(-c3cnn4ncccc34)n2)C1	EGFR	binding	1 µM	100
COc1cccc(CNC(=O)c2nc3scc(COCc4ccc(C(=O)O)cc4)c3c(=O)[nH]2)c1	EGFR L858R	cell-free assay, competition with immobilised ligand	1 µM	88.3
COc1cnc(Nc2cccc(S(N)(=O)=O)c2)nc1N1CCN(c2ccccc2)CC1	EGFR L858R	binding, competition with immobilised ligand	1 µM	89
CC(C)(C)c1ccc(-c2nc(CBr)nn2-c2cccc(O)c2)cc1	EGFR	cell-free assay, competition with immobilised ligand	10 µM	85
CNC(=O)c1ccc(Nc2ncc(C(F)(F)F)c(NCc3nccnc3N(C)S(C)(=O)=O)n2)cc1	EGFR L858R	cell-free assay, competition with immobilised ligand	0.1 µM	100
CN1CCN(c2ccc(Nc3nccc(-c4ccccc4)n3)cc2C(F)(F)F)CC1	EGFR L858R	binding	10 µM	84
C[C@@H]1CN(c2ccc3ncc(-c4ccc5[nH]nc(C6CC6)c5c4)n3n2)C[C@H](C)O1	EGFR	binding, competition with immobilised ligand	0.5 µM	31
O=C(c1ccc(Nc2ncc(Cl)c(-c3cc4ccccc4s3)n2)cc1)N1CCC(N2CCCC2)CC1	EGFR del747-752/P753S	binding, competition with immobilised ligand	1 µM	79
Cc1nc(N2CC[C@@H](O)C2)ncc1-c1cc(C(F)(F)F)cc2[nH]ncc12	EGFR G719C	cell-free assay, competition with immobilised ligand	1 µM	100
O=C(NCCCN1CCOCC1)c1ccc(Nc2ncc(Cl)c(-c3ccc(Cl)s3)n2)cc1	EGFR del746-750	binding, competition with immobilised ligand	1 µM	92
O=C(Nc1c[nH]nc1C(=O)NC1CCNCC1)c1cc(F)cc(F)c1	EGFR del752-759	binding, competition with immobilised ligand	1 µM	100
COc1ncc2cc3ccccc3nc2c1C#N	EGFR G719C	cell-free assay, competition with immobilised ligand	5 µM	2.1
CC(=O)N1CCC(c2ccc(C(=O)NC(=N)N)cc2C(F)(F)F)CC1	EGFR del747-750/T751S	cell-free assay, competition with immobilised ligand	1 µM	100
O=C(NCCCN1CCOCC1)c1ccc(Nc2nccc(-c3cc4ccccc4s3)n2)cc1	EGFR del747-752/P753S	binding, competition with immobilised ligand	1 µM	92
CN(C)c1nccc(-c2cnn3ncccc23)n1	Epidermal growth factor receptor (EGFR, Homo sapiens, UniProt P00533, T790M)	binding	1 µM	100
CCN1CCN(Cc2ccc(C(=O)Nc3ccc(C)c(Oc4ccc5c(c4)CC(=O)N5)c3)cc2C(F)(F)F)CC1	EGFR L858R/T790M	binding, competition with immobilised ligand	1 µM	90
CN(CCCC(F)(F)F)c1nccc(-c2cnn3ncccc23)n1	EGFR L858R/T790M	binding	1 µM	100
O=C(NC1CCC1)c1ccc2nc(-c3cccc(NS(=O)(=O)NCCN4CCCCC4)c3)cn2c1	EGFR A750P/del747-749	cell-free assay, competition with immobilised ligand	10 µM	100

Compound	target	assay	setting	remaining binding [%]
Cc1ccc(NC(=O)c2ccc(CN3CCN(C)CC3)cc2)cc1Nc1nccc(-c2cccnc2)n1	EGFR	cell-free assay, competition with immobilised ligand	0.1 µM	100
O=C(c1ccc(Nc2ncc(Cl)c(-c3ccc(Cl)s3)n2)cc1)N1CCC(N2CCCC2)CC1	EGFR del747-750/T751S	binding, competition with immobilised ligand	1 µM	100
CC1CCCN1c1nccc(-c2cnn3ncccc23)n1 (stereo not drawn)	EGFR del746-750	binding	1 µM	75
Cc1noc([C@H]2C[C@@H](c3ccc(C(F)(F)F)cc3)CN(C(=O)N3CCS(=O)(=O)C3)C2)n1	EGFR L858R/T790M	cell-free assay, competition with immobilised ligand	1 µM	96
O=C(c1ccc(Nc2nccc(-c3cc4ccccc4s3)n2)cc1)N1CCC(N2CCCC2)CC1	EGFR L861Q	binding, competition with immobilised ligand	1 µM	89
Nc1ncc2c(n1)-c1c([nH]c3ccc(C#CC4CC4)cc13)CCCC2	EGFR A750P/del747-749	binding, competition with immobilised ligand	1 µM	84
CN(C)C(=O)Cn1cc(-c2nc(C3(c4ccc(-c5cnc(N)nc5)cc4)CC3)no2)cn1	EGFR L861Q	cell-free assay, competition with immobilised ligand	1 µM	100
Cc1cnc(Nc2ccc(C(=O)N3CCC(N4CCCC4)CC3)cc2)nc1-c1cc2ccccc2s1	EGFR A750P/del747-749	binding, competition with immobilised ligand	1 µM	72
Cc1cnn2ncc(-c3ccnc(N(C)C)n3)c2c1	EGFR L858R/T790M	binding	1 µM	100
O=C(Nc1cccnn1)N1CC(C/C=C/c2cncc(Oc3ccc(C(F)(F)F)cn3)n2)C1	EGFR del747-750/T751S	cell-free assay, competition with immobilised ligand	1 µM	100
c1cnn2ncc(-c3ccnc(N4CCC45COC5)n3)c2c1	EGFR L861Q	binding	1 µM	96
CNC(=O)[C@@H]1CC[C@@H](n2c(-c3ccc4cnccc4c3)nc3ccc(C(=O)NCc4cccc(C(N)=O)c4)cc32)C1	EGFR A750P/del747-749	binding, competition with immobilised ligand	1 µM	100
N[C@H]1CCN(c2nccc(-c3cnn4ncccc34)n2)C1	EGFR	binding	1 µM	100
CN1CCN(c2ccc(Nc3nccc(-c4cccc([N+](=O)[O-])c4)n3)cc2C(F)(F)F)CC1	EGFR del752-759	binding	10 µM	74
COc1cnc(Nc2cccc(S(N)(=O)=O)c2)nc1N1CCN(c2ccccc2)C(=O)C1	EGFR del752-759	binding, competition with immobilised ligand	1 µM	100
O=C(NCC1CCOCC1)c1n[nH]cc1NC(=O)c1c(F)cccc1F	EGFR A750P/del747-749	binding, competition with immobilised ligand	1 µM	96
CN(c1ccnc(CNc2nc(Nc3ccc4c(c3)CC(=O)N4)ncc2C(F)(F)F)n1)S(C)(=O)=O	EGFR del747-750/T751S	cell-free assay, competition with immobilised ligand	1 µM	83
c1cncc(-c2cccc(Nc3nccc(NC4CCCCC4)n3)c2)c1	EGFR L861Q	binding, competition with immobilised ligand	10 µM	53
